ChEMBL document CHEMBL4393700, “Novel resveratrol-based flavonol derivatives: Synthesis and anti-inflammatory activity in vitro and in vivo” (Eur J Med Chem, 2019)
Calls of active or inactive are those of the source. The calls are words filed in the database; no cut-off is given here.

Key:
[1] = system: RAW264.7; test: Cytotoxicity against LPS-stimulated mouse RAW264.7 cells at 20 uM pretreated for 1 hr followed by LPS stimulation and measured after 24 hrs by MTT assay; settings: raw264.7, 24 h
[2] = system: RAW264.7; test: Antiinflammatory activity in mouse RAW264.7 cells assessed as inhibition of LPS-induced NO production at 10 uM pretreated for 1 hr followed by LPS stimulation and measured after 24 hrs by Griess reagent based assay; assay type: functional, cell-based
Outline: (§1)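 RAW264.7 in DMEM/10% FBS with penicillin-streptomycin, 37 °C, 5% CO2; seeded 6×10^4 cells/well, grown 24 h, pretreated 1 h with test agent (10 µM screen; 10, 5, 2.5, 1.25, 0.625 µM for concentration series), then LPS 0.5 µg/mL for 24 h. Supernatant nitrite measured with Griess reagent.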

[3] = system: RAW264.7; test: Antiinflammatory activity in mouse RAW264.7 cells assessed as reduction in LPS-induced NO production pretreated for 1 hr followed by LPS stimulation and measured after 24 hrs by Griess reagent based assay; assay type: functional, cell-based
Outline: as §1

[4] = system: RAW264.7; test: Antiinflammatory activity in mouse RAW264.7 cells assessed as reduction in LPS-induced IL-6 production pretreated for 1 hr followed by LPS stimulation and measured after 24 hrs by ELISA; assay type: functional, cell-based
Outline: (§2)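 RAW264.7 seeded 6×10^4 cells/well, cultured 24 h; 1 h pretreatment at 10, 5, 2.5, 1.25 or 0.625 µM, then LPS 0.5 µg/mL for 24 h. IL-6 and TNF-α in conditioned medium quantified by ELISA.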

[5] = system: RAW264.7; test: Antiinflammatory activity in mouse RAW264.7 cells assessed as reduction in LPS-induced TNF alpha production pretreated for 1 hr followed by LPS stimulation and measured after 24 hrs by ELISA; assay type: functional, cell-based
Outline: as §2

Q: How did the Activity [1] turn out when `CCOc1ccc(/C=C/c2cc(OC)cc(OC)c2-c2cc(=O)c3cc(OC)ccc3o2)cc1` was run?
A: Non-Toxic

Q: How did the inhibition [2] turn out when `COc1ccc(/C=C/c2cc(OC)cc(OC)c2-c2oc3ccc(OC)cc3c(=O)c2O)cc1` was run?
A: Active

Q: What about the Activity [3] of the same compound?
A: Dose-dependent effect

Q: What about the IC50 [3] of the same compound?
A: 1780 nM

Q: And the Activity [4]?
A: Dose-dependent effect

Q: And the IC50 [4]?
A: 2370 nM

Q: And the Activity [5]?
A: Dose-dependent effect

Q: And the IC50 [5]?
A: 5000 nM

Q: With `COc1ccc(/C=C/c2cc(OC)cc(OC)c2-c2oc3cc(C)ccc3c(=O)c2O)cc1` as the compound, how does the Activity [1] read?
A: Non-Toxic

Q: With `Oc1ccc(/C=C/c2cc(O)cc(O)c2)cc1` as the compound, how does the inhibition [2] read?
A: Active

Q: `CCOc1ccc(/C=C/c2cc(OC)cc(OC)c2-c2oc3ccccc3c(=O)c2O)cc1` was tested. Which inhibition [2] did it give?
A: Active

Q: With `COc1ccc(/C=C/c2cc(OC)cc(OC)c2-c2oc3ccc(Br)cc3c(=O)c2O)cc1` as the compound, how does the inhibition [2] read?
A: Active

Q: With `COc1ccc(/C=C/c2cc(OC)cc(OC)c2-c2cc(=O)c3cc(OC)ccc3o2)cc1` as the compound, how does the inhibition [2] read?
A: Active
